The text below walks through data of ChEMBL document CHEMBL1153226, “Isoxazolopyridone derivatives as allosteric metabotropic glutamate receptor 7 antagonists” (Bioorg Med Chem Lett, 2010).

The target of data set [1] is Metabotropic glutamate receptor 7 (Rattus norvegicus, UniProt P35400). Kind of data set: Antagonist activity at rat mGluR7 expressed in CHO cells assessed as inhibition of LAP-induced intracellular calcium mobilization by FLIPR. The format is functional, cell-based. In outline: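 CHO cells co-expressing mGluR7 and Gα15 were challenged with L-AP, and Ca2+ mobilization was read. IC50 was calculated from inhibition curves as the mean of at least two independent assays.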
Chain of Metabotropic glutamate receptor 7 (P35400 whole entry): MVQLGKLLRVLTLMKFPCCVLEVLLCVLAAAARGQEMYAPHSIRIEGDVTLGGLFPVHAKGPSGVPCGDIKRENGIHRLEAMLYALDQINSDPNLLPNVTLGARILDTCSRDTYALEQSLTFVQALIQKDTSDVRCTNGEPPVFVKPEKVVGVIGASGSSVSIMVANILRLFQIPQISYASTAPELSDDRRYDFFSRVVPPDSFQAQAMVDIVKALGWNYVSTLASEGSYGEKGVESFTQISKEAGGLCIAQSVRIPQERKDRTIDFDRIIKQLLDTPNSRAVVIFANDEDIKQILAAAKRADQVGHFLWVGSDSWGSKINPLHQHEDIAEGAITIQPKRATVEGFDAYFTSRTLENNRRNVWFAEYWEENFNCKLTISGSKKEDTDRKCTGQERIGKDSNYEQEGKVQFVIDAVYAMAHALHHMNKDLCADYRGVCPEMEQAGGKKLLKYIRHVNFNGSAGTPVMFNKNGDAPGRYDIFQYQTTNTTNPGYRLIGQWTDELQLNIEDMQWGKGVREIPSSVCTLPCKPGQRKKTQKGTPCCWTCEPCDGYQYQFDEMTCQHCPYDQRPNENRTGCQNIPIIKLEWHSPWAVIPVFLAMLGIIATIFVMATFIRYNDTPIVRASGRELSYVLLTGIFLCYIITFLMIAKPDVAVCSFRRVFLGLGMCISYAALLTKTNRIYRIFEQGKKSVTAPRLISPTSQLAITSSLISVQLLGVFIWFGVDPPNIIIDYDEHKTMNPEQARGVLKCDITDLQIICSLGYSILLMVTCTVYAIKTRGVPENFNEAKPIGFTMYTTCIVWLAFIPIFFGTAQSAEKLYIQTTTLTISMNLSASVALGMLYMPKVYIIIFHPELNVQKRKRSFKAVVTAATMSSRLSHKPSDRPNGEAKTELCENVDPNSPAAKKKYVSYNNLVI
On the technique in general: A change in cytosolic calcium serves as a functional read-out for many receptors and channels.

A short description of data set [2]: Solubility at pH 7.4. The class given is physicochemical. The settings on record: buffer.
A short description of data set [3]: Oral bioavailability in Sprague-Dawley rat at 10 mg/kg. The following applies: in vivo, 3 mg/kg, in the assay text read “3 mg/kg” for “10 mg/kg”. The class given is ADME, organism-based. In outline: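 Male SD rats (n = 3) were given a single iv dose of 1 mg/kg in PEG400/EtOH/H2O (50:10:40), or an oral gavage dose as a 0.5% methylcellulose aqueous suspension. Blood was sampled at multiple times up to 8 h. Plasma was deproteinized with ethanol containing internal standard. Values are means.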

A short description of data set [4]: Plasma concentration in Sprague-Dawley rat at 10 mg/kg, po after 0.5 hrs. Set-up: dose 10 mg/kg, route oral. The format is ADME, organism-based. In short, it runs like this:
(§1)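 Male Sprague-Dawley rats (7–10 weeks, 200–400 g, n = 3) were dosed orally at 10 mg/kg as a 0.5% methylcellulose suspension. Aortic blood was taken under isoflurane at 0.5 and 2 h, and brain at 2 h. Plasma and brain homogenate were deproteinized with threefold ethanol plus internal standard and analysed by LC–MS/MS against a relative calibration curve. B/P = brain (nmol/g) / plasma level.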

Data set [5] can be described thus: Plasma concentration in Sprague-Dawley rat at 2 mg/kg, po after 0.5 hrs. The format is ADME, organism-based. Also on record: dose 2 mg/kg, route oral.
Data set [6] in a line: Ratio of drug level in brain to plasma in Sprague-Dawley rat at 10 mg/kg, po after 2 hrs. The format is ADME, organism-based. Also on record: dose 10 mg/kg, route oral. The settings on record: read-out: BPR. In outline: as §1
Data set [7] in a line: AUC in Sprague-Dawley rat at 1 mg/kg, iv and 3 mg/kg, po. The settings on record: plasma.
Data set [8] is described as follows: Plasma clearance in Sprague-Dawley rat at 1 mg/kg, iv and 3 mg/kg, po.

≈ marks a conversion by molar mass, not a printed value.

Broadly, the IC50 is the midpoint of a concentration-inhibition curve. Consider `CCCc1ccc(-c2cc3onc(-c4ccccc4)c3c(=O)n2C)cc1`, for which, in data set [1], the IC50 came out at 150 nM.

`CN(C)c1ccc(-c2cc3onc(-c4ccccc4)c3c(=O)n2C)cc1`: the IC50 in data set [1] was 140 nM.

In the case of `Cn1c(-c2ccc3c(c2)OCO3)cc2onc(-c3ccccc3)c2c1=O`, the IC50 in data set [1] came out at 26 nM.

For the compound `COc1ccc(-c2cc3onc(-c4ccccc4)c3c(=O)n2C)cc1Br`, the IC50 in data set [1] stood at 580 nM.

Consider `CC(C)n1c(-c2ccccc2)cc2onc(-c3ccccc3)c2c1=O`, for which the IC50 in data set [1] is more than 10000 nM.

As to `COc1ccc(-c2cc3onc(-c4ccccc4)c3c(=O)n2C)cc1F`, the IC50 in data set [1] came out at 210 nM.

On to `COc1ccc(-c2noc3cc(-c4ccccc4)n(C)c(=O)c23)cc1`, for which the IC50 in data set [1] turned out to be 29 nM.

With `CN(C)c1cccc(-c2cc3onc(-c4ccccc4)c3c(=O)n2C)c1`, the IC50 in data set [1] stood at 31 nM.

Turning to `Cc1ccc(-c2cc3onc(-c4ccccc4)c3c(=O)n2C)cc1`, the 50% inhibitory concentration (IC50) in data set [1] was found to be 51 nM.

Turning to `COc1ccccc1-c1noc2cc(-c3ccccc3)n(C)c(=O)c12`, the IC50 in data set [1] is 21 nM.

Turning to `CC(C)Oc1ccc(-c2cc3onc(-c4ccccc4)c3c(=O)n2C)cc1`, in data set [1], the IC50 is more than 10000 nM.

Take `CCn1c(-c2ccccc2)cc2onc(-c3ccccc3)c2c1=O`: in data set [1], the IC50 is 910 nM.

As to `Cn1c(-c2ccccc2)cc2onc(-c3cccnc3)c2c1=O`, the IC50 in data set [1] came to 240 nM.

As to `COc1ccc(-c2cc3onc(-c4ccccc4)c3c(=O)n2C)cc1`, the IC50 in data set [1] came out at 22 nM.

Usually solubility stands for how much of the substance goes into solution per volume. A high value points to much dissolved substance. One may read the bioavailability as dose-corrected exposure relative to a reference, in per cent. Lower therefore signals little systemic uptake. The AUC is the area under the concentration-time curve, a measure of exposure. Low values mean less exposure, high ones more exposure. As for `COc1ccc(-c2cc3onc(-c4ccncc4)c3c(=O)n2C)cc1`, the IC50 in data set [1] was 26 nM. The same compound registered a solubility in data set [2] of 3.3 µg/mL (≈ 9.9 µM). In data set [3], this compound yielded a bioavailability of 65%. Further, the concentration at 0.5 h came to 5.1 µM in data set [4] and 3.9 µM in data set [5]. Also, in data set [6], the Kp at 2 h came to 1. For the same compound, the AUC in data set [7] worked out at 0.71 µM·h. In data set [8], this compound gave a clearance of 1 mL/min/kg.

Regarding `Cn1c(-c2ccccc2)cc2onc(-c3ccncc3)c2c1=O`, the half-inhibitory concentration (IC50) in data set [1] was determined as 101 nM.

`Cn1c(-c2cccc(C(F)(F)F)c2)cc2onc(-c3ccccc3)c2c1=O`: the concentration for half-maximal inhibition (IC50) in data set [1] was found to be 96 nM.

For `Cn1c(-c2ccccc2)cc2onc(-c3ccccc3)c2c1=O`, the IC50 in data set [1] was found to be 20 nM. In data set [2], this compound showed a solubility of 0.17 µg/mL (≈ 0.562 µM).

Take `Cn1c(-c2ccccc2)cc2onc(-c3ccccn3)c2c1=O`: in data set [1], the half-inhibitory concentration (IC50) worked out at 1000 nM.

With `COc1cccc(-c2noc3cc(-c4ccccc4)n(C)c(=O)c23)c1`, the IC50 in data set [1] was 12 nM.

On to `Cn1c(-c2ccc(F)cc2)cc2onc(-c3ccccc3)c2c1=O`, for which, in data set [1], the half-maximal inhibitory concentration (IC50) amounted to 72 nM.
